Assay results from different studies.
Compare with care: the assays were run in different laboratories.
Target: Calcium/calmodulin-dependent protein kinase type 1D (CAMK1D, Homo sapiens, UniProt Q8IU85)

For `CC(C)(C)c1cc(C=C(C#N)C#N)cc(Br)c1O`, the remaining activity was 111% (enzyme activity, inhibitor; 0.5 µM).
`COc1ncccc1-c1cnn2ccc(N3CCN(C(=O)OC(C)C)CC3)nc12` has a remaining binding of 100% (binding, competition with immobilised ligand; 1 µM).
`Cc1nn(C)cc1-c1nc2c(N3CCN(Cc4ccc(Cl)cc4)CC3)c(Cl)cnc2[nH]1` gave a remaining binding of 100% (binding, competition with immobilised ligand; 1 µM).
`Cn1cncc1[C@](O)(COc1ccc(C#N)cc1-c1ccc(OC(F)(F)F)cc1)c1ccc(C#N)cc1` has a remaining binding of 100% (cell-free assay, competition with immobilised ligand; 1 µM).
`Cn1cc(-c2cc(F)cc(N3CCn4c(cc5c4CCCC5)C3=O)c2CO)cc(Nc2ccc(N3CCN(C4COC4)CC3)cn2)c1=O` has an inhibition of 15% (enzyme activity, inhibitor; 0.1 µM).
The remaining binding of `N#CC1(c2ccccn2)CCN(Cc2cc(C(=O)O)c(=O)n3ccccc23)CC1` is reported as 100% (cell-free assay, competition with immobilised ligand; 1 µM).
For `Nc1ncc(-c2nc(N3CCOCC3)nc(N3CCOCC3)n2)c(C(F)F)n1`, the remaining binding was 100% (binding, competition with immobilised ligand; 10 µM).
With `O=c1[nH]c2ccccc2n1C1CCN(Cc2ccc(-c3[nH]c4cc5ncnc5cc4nc3-c3ccccc3)cc2)CC1` the remaining signal was 107% (cell-free assay; 0.5 µM).
